PfG6PD inh: PfG6PD enzyme inhibitors, primary screen, biochemical, fluorescence intensity, uHTS; glucose-6-phosphate dehydrogenase-6-phosphogluconolactonase (Plasmodium falciparum 3D7); PfGluPho enzyme, NADPH resazurin-diaphorase fluorescence; inhibition, % at 20 µM; actives 0.78% (n = 350,000); AID 504690, 2011;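 active = inhibition reaching at least a set limit at 20 µM in the primary screen, cut at about 59% in these data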;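 note: 0% = DMSO wells with substrate and 100% = DMSO wells lacking glucose-6-phosphate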
B2AR ag: beta2AR agonists driving receptor internalization, primary screen, cell-based, FAP fluorogen, flow cytometry | Beta-2 adrenergic receptor (Homo sapiens), P07550 | Am2.2-beta2AR cells | actives 0.43% (n = 340,000) | response, % (concentration not given with the values);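 active = response above a set limit, near 3 SD of response in nonfluorescent compounds, cut at about 42% in these data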
ABHD5-PLIN5 inh: ABHD5-PLIN5 interaction inhibitors, primary screen, cell lysate, split luciferase complementation, luminescence; Perilipin-5 (Homo sapiens) + 1-acylglycerol-3-phosphate O-acyltransferase ABHD5 (Homo …; Split G. princeps luciferase complementation, 4 h; inhibition, % at 4 µM; actives 0.78% (n = 360,000); AID 602281, 2012;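 active = inhibition above the mean inhibition across every tested compound plus 3 SD, cut at about 22% in these data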;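 note: 0% = DMSO only wells and the 100% control is not disclosed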
MC4R ag barr: MC4R agonists recruiting beta-arrestin, primary screen, cell-based, luminescence, agonist arm of biased-ligand search | Melanocortin receptor 4 (Homo sapiens), P32245 | U2OS MC4R beta-arrestin complementation; percent of melanotan II response, DMSO zero | activation, % at 8.9 µM | actives 0.98% (n = 360,000) | AID 540308, 2011;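 active = activation above a per-plate cutoff, the mean activation of sample wells on that plate plus 3 SD, cut at about 8% in these data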
MC4R antag cAMP: MC4R antagonists of cAMP signaling, primary screen, cell-based, TR-FRET, antagonist arm of biased-ligand search | Melanocortin receptor 4 (Homo sapiens), P32245 | MC4R-expressing cells, MTII-stimulated cAMP, LANCE TR-FRET | inhibition, % at 6.5 µM | actives 0.48% (n = 360,000) | AID 540295, 2011;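 active = inhibition above its plate's cutoff, the mean of tested wells on that plate plus 3 SD, cut at about 29% in these data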;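 note: 0% = Melanotan II alone and 100% = Melanotan II plus saturating MCL0020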
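Assay system: U2OS cells stably expressing human melanocortin 4 receptor (MC4R) / Dosing: 6.5 µM / Timing: compound 30 min, challenge 1 h, detection 1 h / Measured by: Eu-cAMP/anti-cAMP TR-FRET, emission 671 nm / Replicates: singlicate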
ABHD5 PLIN5 conf: ABHD5-PLIN5 interaction inhibitors, confirmation, biochemical, luminescence. shares compounds with ABHD5-PLIN5 inh. inhibition, % at 4 µM. actives 67% (n = 2,200); in the data active = inhibition above about 23%;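 note: 0% = DMSO vehicle wells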
HNF4 split-luc: HNF4 dimerization inhibitors, counter-screen for ABHD5-PLIN5 interaction inhibitor project, biochemical, split-luciferase complementation, luminescence; shares compounds with ABHD5-PLIN5 inh; inhibition, % at 4 µM; actives 77% (n = 2,200); AID 651674, 2012;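 active = mean inhibition across replicate wells exceeding the computed hit threshold, cut at about 13% in these data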;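 note: light from luciferase halves that rejoin when HNF4 fusion proteins dimerize; 0% = DMSO only wells and the 100% control is not given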
Target sequence (P41235 whole entry, looked up, the tested form may be a part): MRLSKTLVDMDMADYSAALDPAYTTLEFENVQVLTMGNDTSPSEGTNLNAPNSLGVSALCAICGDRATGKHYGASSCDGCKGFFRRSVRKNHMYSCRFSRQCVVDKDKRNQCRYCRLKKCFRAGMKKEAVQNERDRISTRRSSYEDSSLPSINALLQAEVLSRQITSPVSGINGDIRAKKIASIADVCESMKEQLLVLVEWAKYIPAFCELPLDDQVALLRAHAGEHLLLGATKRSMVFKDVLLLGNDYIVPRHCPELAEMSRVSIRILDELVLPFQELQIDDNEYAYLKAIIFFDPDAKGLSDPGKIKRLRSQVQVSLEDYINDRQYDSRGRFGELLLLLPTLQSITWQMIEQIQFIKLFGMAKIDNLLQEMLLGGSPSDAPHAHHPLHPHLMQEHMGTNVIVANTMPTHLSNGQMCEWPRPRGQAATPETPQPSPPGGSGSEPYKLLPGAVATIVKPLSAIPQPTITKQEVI
* = called active by the depositor; · = not tested or not shown. This is a sample that favours compounds with a hit; in the whole collection about 3% have one here.

SMILES	PfG6PD inh	B2AR ag	ABHD5-PLIN5 inh	MC4R ag barr	MC4R antag cAMP	ABHD5 PLIN5 conf	HNF4 split-luc
Cc1cccc(C)c1NC(=O)C[N+](C)(C)CC(O)COc1cccc2ccccc12 (configuration not stated)	4.3	-6.6	46.7*	-0.2	14.9	34.1*	17.5*
O=C(/C=C/c1cccc([N+](=O)[O-])c1)c1ccc([N+](=O)[O-])o1	97.8*	66.5*	72.0*	-3.4	29.8*	105.2*	110.9*
CCOC(=O)c1nn(-c2ccccc2)c(=O)c2c(N)scc12	59.0	-0.9	25.3*	0.2	1.8	-22.8	95.2*
CCOC(=O)c1cc2c(=O)n3cccc(C)c3nc2n(CC(C)C)c1=NC(=O)c1ccco1	3.0	5.0	-23.6	1.7	-1.8	·	·
CN(Cc1ccccc1Cl)C(=O)C1CCC(=O)N(C2CCCCCC2)C1 (configuration not stated)	3.0	0.3	4.7	-1.1	-5.1	·	·
CCOC(=O)c1c(-c2ccc(C)o2)csc1NC(=O)CSc1ncn[nH]1	6.2	-0.9	43.9*	-0.3	-3.1	11.5	52.1*
O=C(Cn1c(Cn2c(-c3cnccn3)nc3ccccc32)nc2ccccc21)c1ccc(OC(F)(F)F)cc1	·	·	0.0	·	·	·	·
COc1cc(CNCCCN2CCOCC2)cc(Br)c1OCc1ccc(Cl)cc1	12.6	38.6	35.4*	3.1	-5.3	16.9	0.9
Cc1cccc(NC(=O)CSc2nnc(-c3cnccn3)n2Cc2ccco2)c1	1.1	-1.6	67.7*	1.5	-2.5	10.5	11.4
Cc1ccsc1C(=O)OCC(=O)Nc1ccc(Cl)cc1C(F)(F)F	-2.0	-1.1	0.8	0.9	16.3	·	·
CCOc1cc(CNCCCN2CCOCC2)cc(Br)c1OCC(=O)Nc1cccc(C(F)(F)F)c1	-2.4	17.7	24.6*	0.1	8.3	16.8	15.0*
CCOC(=O)C1CCN(C(=O)COC(=O)c2ccccc2OCC)CC1	-8.3	-0.3	0.5	-1.7	2.9	·	·
Cc1ccc(C(=O)Nc2ccc(F)cc2)cc1NC1=NC2CS(=O)(=O)CC2S1 (configuration not stated)	3.2	2.0	-7.0	0.5	4.8	·	·
CCNc1ccc(C(=O)OCC(=O)NC(=O)NCC(C)C)cc1[N+](=O)[O-]	-7.7	-2.5	-1.9	-3.2	9.8	·	·
COc1ccc(-c2c(C)nn3c(NC4CCCC4)cc(C)nc23)cc1OC	23.4	4.0	2.7	-1.7	3.8	·	·
COCC(=O)N1C[C@@H](C)[C@@H](OC)CN(C)C(=O)c2ccc(NC(=O)c3cnccn3)cc2OC[C@H]1C	·	·	5.7	·	·	·	·
Cn1cccc1/C=C1\CCC/C(=C\c2cccn2C)C1=O	23.9	7.6	47.8*	-2.7	2.6	18.6	39.9*
Cc1ncc([N+](=O)[O-])n1CC(=O)Nc1ccc(F)c(Cl)c1	0.9	0.2	-8.7	-0.2	-0.1	·	·
Cc1nnnn1/C(=C\c1ccccc1)C(=O)OCC(=O)NC1CCCCC1	14.5	17.7	24.5*	-1.2	-1.8	55.1*	62.3*
Cc1sc2nc(CN(C(=O)c3cccs3)C3CCCC3)[nH]c(=O)c2c1C	6.4	-6.7	0.2	0.1	8.8	·	·
COc1cccc(NC(=O)COc2coc(CN3CCN(c4ccccc4)CC3)cc2=O)c1	3.9	3.1	24.8*	0.4	3.0	6.5	0.6
N#Cc1ccccc1OCc1cn(CC(=O)c2ccc(O)cc2)nn1	7.9	-4.2	30.6*	-1.7	0.7	66.4*	39.1*
COc1ccc(-c2nc3ccccc3n2OCC(=O)O)cc1	20.9	-7.3	-2.1	-0.7	28.4	·	·
CC1=C(C)CS(=O)N(S(=O)(=O)c2ccccc2)C1 (configuration not stated)	55.1	5.7	57.7*	-1.9	-2.8	72.1*	101.1*
C=CCN1C(=O)/C(=C2/Sc3ccc(OC)cc3N2C)SC1=Nc1ccccc1	-4.4	3.1	5.8	-3.0	1.1	·	·
SMILES	PfG6PD inh	B2AR ag	ABHD5-PLIN5 inh	MC4R ag barr	MC4R antag cAMP	ABHD5 PLIN5 conf	HNF4 split-luc
COc1ccc(S(=O)(=O)N2CCN(C(=O)c3ccc([N+](=O)[O-])o3)CC2)cc1	13.8	-0.1	7.2	0.9	12.6	·	·
COC/C=C/C1=CC2=CC(=O)C(C)(OC(=O)C3CCCC3)C(=O)C2=CO1 (configuration not stated)	23.0	-1.8	35.8*	-1.7	3.9	66.8*	38.8*
COc1ccc(OC)c(C(=O)/C=C/c2cccnc2)c1	7.3	3.8	38.5*	-2.1	17.5	61.1*	63.1*
Cc1cc(C)n(CC(=O)NNC(=O)C2CC(=O)N(Cc3ccccc3Cl)C2)n1 (configuration not stated)	2.2	1.9	-4.1	-2.7	2.3	·	·
NS(=O)(=O)c1ccc(N2C(=O)C3CC=CCC3C2=O)cc1 (configuration not stated)	-18.7	2.9	2.9	-4.5	-10.1	·	·
O=C(Cn1c(=O)n(Cc2ccco2)c(=O)c2ccccc21)Nc1cccc(Cl)c1	13.9	-2.9	42.4*	-0.9	4.7	18.3	10.0
CC(C)n1c(=NC(=O)c2ccco2)c(C#N)cc2c(=O)n3ccccc3cc21	6.2	5.6	27.2*	-1.0	7.9	29.4*	53.9*
COc1cccc(NC(=O)CSc2c3c(nc4ccccc24)CCCC3)c1	8.9	11.6	34.2*	-2.6	19.3	39.4*	46.3*
Cc1nn(CCc2nc(-c3ccco3)cs2)c2[nH]c(=O)cc(C(F)(F)F)c12	24.9	-9.1	41.4*	0.4	5.8	21.3	16.3*
Cc1ccc(NC(=O)COC(=O)Cn2cnc3ccccc32)c(C)c1	-5.0	-0.5	9.6	1.7	8.7	·	·
Brc1ccc(-c2nc3ccccc3s2)s1	4.0	2.9	-10.6	-0.3	17.2	·	·
COc1cccc(/C=C/C(=O)Nc2cccc(C(C)=O)c2)c1OC	38.9	27.9	0.5	-1.8	2.6	·	·
C=CC[C@H](CC(=O)N(CCO)Cc1ccccc1)C(=O)N[C@H](COC(=O)[C@@H](CC=C)Cc1ccc(F)cc1)Cc1c[nH]c2ccccc12	14.3	9.0	12.7	0.4	22.5	·	·
CC1CC(C)(C)NC(=S)N1CC(=O)NCc1ccc2c(c1)OCO2 (configuration not stated)	-7.4	-2.0	-7.7	-2.9	17.7	·	·
Cc1ccccc1NC(=O)C(=Cc1ccc(C(=O)O)cc1)C(=O)Nc1ccccc1C	-29.9	14.5	27.4*	0.7	3.4	64.8*	45.5*
COc1ccc(OC)c(CNC(=O)C2CCC(=O)N2C(C)C)c1 (configuration not stated)	1.5	-3.0	-0.5	-3.2	5.8	·	·
Cc1ncc(C(O)c2ccccc2)n1Cc1ccccc1 (configuration not stated)	-13.6	·	-9.7	0.2	2.3	·	·
O=C1C2C3C=CC(CNS(=O)(=O)c4ccccc4)(O3)C2C(=O)N1c1ccc(Cl)cc1 (configuration not stated)	2.1	2.4	15.3	0.3	19.8	·	·
Cc1cccc(/C=C/C(=O)c2ccc([N+](=O)[O-])o2)c1	47.9	86.8*	76.8*	-0.4	5.9	103.7*	107.5*

Screens: PubChem BioAssay, several laboratories
